Results taken from ChEMBL document CHEMBL4304739, “Discovery of 3-(Indol-5-yl)-indazole Derivatives as Novel Myeloid Differentiation Protein 2/Toll-like Receptor 4 Antagonists for Treatment of Acute Lung Injury” (J Med Chem, 2019).
Activity calls are given as the source filed them. The rule behind the calls is not given here.

Key:
[1] = test system: Mus musculus; assay: Antiinflammatory activity in LPS-induced C57BL/6 mouse model of acute lung injury assessed as reduction in F4/80 positive macrophage at 5 to 10 mg/kg, iv pretreated for 15 mins followed by LPS stimulation and measured after 6 hrs by ABC/hematoxylin staining-based immunohistochemistry analysis; type: functional, organism-based
In short: (§1)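 Male C57BL/6 mice (18−22 g; n=8 per group). Compound in 0.1% CMC-Na given by tail vein injection 15 min before intraperitoneal LPS (20 mg/kg); controls received saline. Mice were sacrificed 6 h after LPS, and serum and lung tissue were collected.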

[2] = biological target: RAF proto-oncogene serine/threonine-protein kinase (Homo sapiens) (UniProt P04049); assay: Inhibition of wild-type human partial length RAF1 (I330 to T640 residues) expressed in bacterial expression system at 1 uM by Kinomescan method
In short: (§2)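 Binding-competition screen on the KINOMEscan platform, run by the provider, with the test compound at 1 μM. Readout is percent of control: (test signal − positive control signal)/(negative control signal − positive control signal) × 100. The DMSO negative control is set as 100% Ctrl and a control compound as 0% Ctrl. Lower values mean stronger hits.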

[3] = test system: Mus musculus; assay: Antiinflammatory activity in LPS-induced C57BL/6 mouse model of acute lung injury assessed as reduction in TNFalpha mRNA level at 10 mg/kg, iv pretreated for 15 mins followed by LPS stimulation and measured after 6 hrs by SYBR green staining-based qRT-PCR analysis; type: functional, organism-based
In short: (§3)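 Total lung RNA extracted, with DNase I removal of residual DNA. Quantitative PCR with mouse gene primers; each gene normalized to β-actin. C57BL/6 mice given compound iv 15 min before intraperitoneal LPS (20 mg/kg) and killed at 6 h.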

[4] = test system: Mast/stem cell growth factor receptor Kit (Homo sapiens), P10721 [V559D,T670I]; assay: Inhibition of human partial length KIT V559D/T670I double mutant (Y545 to D952 residues) expressed in bacterial expression system at 1 uM by Kinomescan method
In short: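 KINOMEscan competition binding panel (98 kinases) run by the provider, compound screened once at 1 μM. Read-out is percent of control: [(test signal − positive control signal)/(negative control signal − positive control signal)] × 100. DMSO negative control sets 100% Ctrl and a control compound sets 0% Ctrl; lower values mean stronger hits.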

[5] = biological target: Activin receptor type-1B (Homo sapiens) (UniProt P36896); assay: Inhibition of wild-type human ACVR1B (S187 to I505 residues) expressed in bacterial expression system at 1 uM by Kinomescan method
In short: (§4)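 KINOMEscan competition binding screen at 1 μM compound. Results reported as % of control = (test − positive control)/(DMSO negative control − positive control) × 100, where lower values mean stronger hits.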

[6] = test system: Mus musculus; assay: Antiinflammatory activity in LPS-induced C57BL/6 mouse model of acute lung injury assessed as appearance of normal pulmonary lobule structure at 5 to 10 mg/kg, iv pretreated for 15 mins followed by LPS stimulation and measured after 6 hrs by H and E staining-based microscopic analysis; type: functional, organism-based; in short: as §1
[7] = biological target: Serine/threonine-protein kinase PLK4 (Homo sapiens) (UniProt O00444); assay: Inhibition of wild-type human partial length PLK4 (M1 to S273 residues) expressed in mammalian expression system at 1 uM by Kinomescan method; in short: as §2
[8] = biological target: Serine/threonine-protein kinase PLK1 (Homo sapiens) (UniProt P53350); assay: Inhibition of wild-type human partial length PLK1 (A33 to F325 residues) expressed in mammalian expression system at 1 uM by Kinomescan method; in short: as §2
[9] = biological target: Serine/threonine-protein kinase Chk1 (Homo sapiens) (UniProt O14757); assay: Inhibition of wild-type human partial length CHEK1 (M1 to G289 residues) expressed in bacterial expression system at 1 uM by Kinomescan method; in short: as §2
[10] = biological target: Tyrosine-protein kinase BTK (Homo sapiens) (UniProt Q06187); assay: Inhibition of wild-type human full length BTK (M1 to S659 residues) expressed in mammalian expression system at 1 uM by Kinomescan method; in short: as §4
[11] = test system: Mus musculus; assay: Antiinflammatory activity in LPS-induced C57BL/6 mouse model of acute lung injury assessed as reduction in airspace inflammation at 5 to 10 mg/kg, iv pretreated for 15 mins followed by LPS stimulation and measured after 6 hrs by H and E staining-based microscopic analysis; type: functional, organism-based; in short: as §1
[12] = test system: Peritoneal macrophage; assay: Cytotoxicity against ICR mouse peritoneal macrophages assessed as reduction in cell viability up to 20 uM measured after 24 hrs by MTT assay; type: cell-based
In short: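 Peritoneal macrophages from ICR mice, 2.0×10^4 cells/well in DMEM with 10% FBS. Cells exposed to compound for 24 h, then MTT (5 mg/ml in 0.9% NaCl) added for 4 h at 37 °C in 5% CO2. Absorbance read at 490 nm; final DMSO 0.1%.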

[13] = biological target: Aurora kinase B (Homo sapiens) (UniProt Q96GD4); assay: Inhibition of wild-type human partial length AURKB (D25 to A303 residues) expressed in mammalian expression system at 1 uM by Kinomescan method; in short: as §2
[14] = biological target: Serine/threonine-protein kinase PAK 4 (Homo sapiens) (UniProt O96013); assay: Inhibition of wild-type human partial length PAK4 (Q144 to R438 residues) expressed in bacterial expression system at 1 uM by Kinomescan method; in short: as §2
[15] = biological target: Tyrosine-protein kinase ABL1 (Homo sapiens) (UniProt P00519); assay: Inhibition of wild-type human phosphorylated ABL1 (S229 to K512 residues) expressed in mammalian expression system at 1 uM by Kinomescan method
In short: (§5)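 Single-concentration screen at 1 μM on the KINOMEscan panel (98 kinases), run by the platform provider. Results are given as percent of control: % Ctrl = [(test signal − positive control signal)/(negative control signal − positive control signal)] × 100. DMSO serves as negative control (100% Ctrl) and a control compound as positive control (0% Ctrl). Lower values mean stronger binding hits.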

[16] = biological target: Focal adhesion kinase 1 (Homo sapiens) (UniProt Q05397); assay: Inhibition of wild-type human partial length FAK (D402 to R696 residues) expressed in bacterial expression system at 1 uM by Kinomescan method; in short: as §2
[17] = test system: Mus musculus; assay: Antiinflammatory activity in LPS-induced C57BL/6 mouse model of acute lung injury assessed as reduction in IL33 mRNA level at 10 mg/kg, iv pretreated for 15 mins followed by LPS stimulation and measured after 6 hrs by SYBR green staining-based qRT-PCR analysis; type: functional, organism-based; in short: as §3
[18] = biological target: Receptor-type tyrosine-protein kinase FLT3 (Homo sapiens) (UniProt P36888); assay: Inhibition of wild-type human partial length FLT3 (V592 to Y969 residues) expressed in bacterial expression system at 1 uM by Kinomescan method; in short: as §2
[19] = biological target: TGF-beta receptor type-1 (Homo sapiens) (UniProt P36897); assay: Inhibition of wild-type human partial length TGFBR1 (D179 to M503 residues) expressed in bacterial expression system at 1 uM by Kinomescan method; in short: as §5
[20] = biological target: Serine/threonine-protein kinase RIO2 (Homo sapiens) (UniProt Q9BVS4); assay: Inhibition of wild-type human partial length RIOK2 (M1 to D313 residues) expressed in mammalian expression system at 1 uM by Kinomescan method; in short: as §2

Serine/threonine-protein kinase PLK4 (Homo sapiens), sequence (O00444 whole entry, the tested form may be a part): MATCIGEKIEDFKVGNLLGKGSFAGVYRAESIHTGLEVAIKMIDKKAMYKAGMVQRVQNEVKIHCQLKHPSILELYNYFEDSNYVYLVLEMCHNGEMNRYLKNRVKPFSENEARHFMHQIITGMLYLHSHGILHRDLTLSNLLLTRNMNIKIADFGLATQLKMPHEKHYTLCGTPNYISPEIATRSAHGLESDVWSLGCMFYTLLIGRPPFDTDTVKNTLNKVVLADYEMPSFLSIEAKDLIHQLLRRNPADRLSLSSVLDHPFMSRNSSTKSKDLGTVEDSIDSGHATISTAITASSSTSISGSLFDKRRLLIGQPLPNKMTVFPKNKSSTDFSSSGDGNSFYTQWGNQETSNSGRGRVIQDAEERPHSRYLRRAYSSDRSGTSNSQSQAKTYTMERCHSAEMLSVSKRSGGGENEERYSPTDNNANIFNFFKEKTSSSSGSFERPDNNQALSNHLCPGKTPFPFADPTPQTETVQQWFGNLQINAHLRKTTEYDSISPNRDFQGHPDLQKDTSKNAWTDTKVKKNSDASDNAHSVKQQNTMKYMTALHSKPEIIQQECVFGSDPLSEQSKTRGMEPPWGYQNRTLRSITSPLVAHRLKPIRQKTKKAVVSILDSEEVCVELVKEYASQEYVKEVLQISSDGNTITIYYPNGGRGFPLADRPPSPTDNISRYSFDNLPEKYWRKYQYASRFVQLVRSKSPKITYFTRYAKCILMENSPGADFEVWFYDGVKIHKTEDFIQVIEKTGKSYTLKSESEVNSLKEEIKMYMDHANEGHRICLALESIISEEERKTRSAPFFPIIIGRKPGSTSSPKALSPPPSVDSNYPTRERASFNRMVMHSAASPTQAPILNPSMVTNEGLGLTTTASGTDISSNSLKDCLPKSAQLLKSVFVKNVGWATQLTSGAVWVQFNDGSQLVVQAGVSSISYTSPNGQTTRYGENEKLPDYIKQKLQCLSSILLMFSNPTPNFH
Tyrosine-protein kinase ABL1 (Homo sapiens), sequence (P00519 whole entry, the tested form may be a part): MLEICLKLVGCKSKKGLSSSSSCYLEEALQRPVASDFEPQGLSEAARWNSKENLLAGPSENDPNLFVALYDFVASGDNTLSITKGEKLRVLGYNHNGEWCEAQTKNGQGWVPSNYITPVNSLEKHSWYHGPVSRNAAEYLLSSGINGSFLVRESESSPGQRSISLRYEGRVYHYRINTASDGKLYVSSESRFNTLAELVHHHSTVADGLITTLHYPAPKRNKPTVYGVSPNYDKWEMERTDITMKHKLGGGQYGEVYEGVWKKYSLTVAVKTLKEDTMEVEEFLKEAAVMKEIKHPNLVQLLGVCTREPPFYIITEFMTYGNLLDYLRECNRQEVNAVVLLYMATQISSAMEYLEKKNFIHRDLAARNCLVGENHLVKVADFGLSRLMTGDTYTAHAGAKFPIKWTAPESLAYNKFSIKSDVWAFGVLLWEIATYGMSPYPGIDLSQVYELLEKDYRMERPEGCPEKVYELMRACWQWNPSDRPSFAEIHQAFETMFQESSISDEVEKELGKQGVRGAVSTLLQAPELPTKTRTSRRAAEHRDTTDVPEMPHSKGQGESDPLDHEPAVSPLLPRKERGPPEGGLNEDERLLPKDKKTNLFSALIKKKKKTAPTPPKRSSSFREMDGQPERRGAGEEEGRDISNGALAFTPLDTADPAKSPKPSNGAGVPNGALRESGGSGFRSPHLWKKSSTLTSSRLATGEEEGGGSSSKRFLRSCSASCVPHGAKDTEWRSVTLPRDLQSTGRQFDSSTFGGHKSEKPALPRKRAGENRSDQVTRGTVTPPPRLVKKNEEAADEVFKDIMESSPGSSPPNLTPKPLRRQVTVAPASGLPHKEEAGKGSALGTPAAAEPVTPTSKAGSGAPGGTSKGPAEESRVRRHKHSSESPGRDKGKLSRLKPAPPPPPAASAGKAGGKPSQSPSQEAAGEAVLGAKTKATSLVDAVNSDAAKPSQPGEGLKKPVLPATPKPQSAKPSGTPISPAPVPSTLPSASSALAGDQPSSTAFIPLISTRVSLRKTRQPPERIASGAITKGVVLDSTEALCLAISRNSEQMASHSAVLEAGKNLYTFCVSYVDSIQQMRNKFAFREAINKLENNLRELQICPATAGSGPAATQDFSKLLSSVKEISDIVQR
Mast/stem cell growth factor receptor Kit (Homo sapiens), P10721 [V559D,T670I], sequence (P10721 whole entry V559D/T670I, the tested form may be a part): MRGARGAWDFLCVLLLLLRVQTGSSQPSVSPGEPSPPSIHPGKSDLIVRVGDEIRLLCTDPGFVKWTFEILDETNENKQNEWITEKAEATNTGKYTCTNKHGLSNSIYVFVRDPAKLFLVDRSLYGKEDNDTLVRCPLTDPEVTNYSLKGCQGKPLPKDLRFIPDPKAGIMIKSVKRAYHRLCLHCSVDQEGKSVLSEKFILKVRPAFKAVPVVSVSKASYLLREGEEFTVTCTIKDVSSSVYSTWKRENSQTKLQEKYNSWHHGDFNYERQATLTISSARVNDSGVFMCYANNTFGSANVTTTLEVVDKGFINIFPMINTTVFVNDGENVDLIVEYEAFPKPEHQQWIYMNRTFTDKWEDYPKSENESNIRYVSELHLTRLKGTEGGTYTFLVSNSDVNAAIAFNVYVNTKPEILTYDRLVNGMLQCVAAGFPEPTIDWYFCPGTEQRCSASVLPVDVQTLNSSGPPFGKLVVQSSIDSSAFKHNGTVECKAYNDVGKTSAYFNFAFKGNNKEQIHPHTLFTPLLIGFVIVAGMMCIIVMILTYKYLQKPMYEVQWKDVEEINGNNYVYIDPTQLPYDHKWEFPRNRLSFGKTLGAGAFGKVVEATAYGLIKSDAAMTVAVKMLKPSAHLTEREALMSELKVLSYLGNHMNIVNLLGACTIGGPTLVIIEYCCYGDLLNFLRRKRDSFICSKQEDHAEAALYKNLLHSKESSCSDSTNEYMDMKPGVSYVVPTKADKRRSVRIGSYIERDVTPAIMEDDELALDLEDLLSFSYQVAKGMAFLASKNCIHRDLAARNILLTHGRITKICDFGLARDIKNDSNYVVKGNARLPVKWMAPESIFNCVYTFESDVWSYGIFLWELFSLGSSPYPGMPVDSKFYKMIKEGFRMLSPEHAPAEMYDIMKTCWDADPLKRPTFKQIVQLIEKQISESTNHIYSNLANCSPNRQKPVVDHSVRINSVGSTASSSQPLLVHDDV
RAF proto-oncogene serine/threonine-protein kinase (Homo sapiens), sequence (P04049 whole entry, the tested form may be a part): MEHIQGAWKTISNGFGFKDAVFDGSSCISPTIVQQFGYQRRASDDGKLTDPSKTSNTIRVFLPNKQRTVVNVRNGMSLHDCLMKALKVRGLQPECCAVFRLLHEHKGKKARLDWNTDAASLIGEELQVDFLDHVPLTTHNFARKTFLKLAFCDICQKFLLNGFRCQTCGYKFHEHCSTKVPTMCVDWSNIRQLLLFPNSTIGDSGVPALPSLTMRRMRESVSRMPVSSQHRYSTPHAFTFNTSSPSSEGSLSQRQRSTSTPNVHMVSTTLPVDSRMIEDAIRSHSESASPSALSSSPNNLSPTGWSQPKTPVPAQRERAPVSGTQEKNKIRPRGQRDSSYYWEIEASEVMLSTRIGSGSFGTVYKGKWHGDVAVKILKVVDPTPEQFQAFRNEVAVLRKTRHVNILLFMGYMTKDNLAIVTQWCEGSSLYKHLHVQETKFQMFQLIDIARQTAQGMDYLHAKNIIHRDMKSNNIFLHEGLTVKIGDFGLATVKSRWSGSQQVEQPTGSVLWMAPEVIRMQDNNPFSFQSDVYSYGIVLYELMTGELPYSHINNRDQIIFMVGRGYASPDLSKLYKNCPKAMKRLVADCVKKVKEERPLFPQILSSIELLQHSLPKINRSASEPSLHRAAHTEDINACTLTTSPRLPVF
Activin receptor type-1B (Homo sapiens), sequence (P36896 whole entry, the tested form may be a part): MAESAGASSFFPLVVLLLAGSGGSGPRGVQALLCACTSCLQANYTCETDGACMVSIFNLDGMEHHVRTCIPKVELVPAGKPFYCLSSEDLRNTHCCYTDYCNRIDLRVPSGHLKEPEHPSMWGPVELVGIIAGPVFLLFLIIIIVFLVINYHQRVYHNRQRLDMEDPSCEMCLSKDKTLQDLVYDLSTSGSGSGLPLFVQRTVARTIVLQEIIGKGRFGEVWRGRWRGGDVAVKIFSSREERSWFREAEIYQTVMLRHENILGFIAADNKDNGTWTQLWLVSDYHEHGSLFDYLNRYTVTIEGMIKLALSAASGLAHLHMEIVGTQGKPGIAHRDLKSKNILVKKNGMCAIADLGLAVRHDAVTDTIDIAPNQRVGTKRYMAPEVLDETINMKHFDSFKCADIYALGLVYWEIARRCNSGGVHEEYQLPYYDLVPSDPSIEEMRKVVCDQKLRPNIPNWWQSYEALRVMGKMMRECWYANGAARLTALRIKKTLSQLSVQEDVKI
Serine/threonine-protein kinase PAK 4 (Homo sapiens), sequence (O96013 whole entry, looked up, the tested form may be a part): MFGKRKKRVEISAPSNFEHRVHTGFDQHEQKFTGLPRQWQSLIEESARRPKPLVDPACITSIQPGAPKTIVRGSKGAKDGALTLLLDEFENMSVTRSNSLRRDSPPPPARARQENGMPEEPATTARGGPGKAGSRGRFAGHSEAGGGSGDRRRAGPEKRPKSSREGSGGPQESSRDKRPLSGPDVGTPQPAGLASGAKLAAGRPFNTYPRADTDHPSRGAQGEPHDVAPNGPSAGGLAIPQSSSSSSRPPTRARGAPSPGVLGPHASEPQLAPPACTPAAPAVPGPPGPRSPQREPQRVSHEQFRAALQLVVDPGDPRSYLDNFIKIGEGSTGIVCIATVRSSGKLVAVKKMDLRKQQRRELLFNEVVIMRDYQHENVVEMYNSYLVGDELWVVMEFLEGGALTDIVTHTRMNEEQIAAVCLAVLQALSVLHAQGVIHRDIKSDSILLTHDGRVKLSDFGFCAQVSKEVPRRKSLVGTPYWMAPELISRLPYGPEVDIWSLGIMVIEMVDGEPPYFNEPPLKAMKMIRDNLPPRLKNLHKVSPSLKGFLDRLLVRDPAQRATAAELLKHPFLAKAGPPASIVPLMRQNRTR

O=C(Nc1ccc2[nH]nc(-c3ccc4[nH]ccc4c3)c2c1)c1c(Cl)cccc1Cl
Activity [1]: Active
inhibition [2]: inactive
Activity [3]: Active
inhibition [4]: inactive
inhibition [5]: inactive
Activity [6]: Active
inhibition [7]: inactive
inhibition [8]: inactive
inhibition [9]: inactive
inhibition [10]: inactive
Activity [11]: Active
Activity [12]: Non-Toxic
inhibition [13]: inactive
inhibition [14]: inactive
inhibition [15]: inactive
inhibition [16]: inactive
Activity [17]: Active
inhibition [18]: inactive
inhibition [19]: inactive
inhibition [20]: inactive
